Experiments:
[1] = molecular target: T1, ATP-citrate synthase (Mus musculus) (UniProt Q91V92); assay: In Vivo effect for the hypolipidemic activity on ATP-Citrate Lyase in CF1 mice after 16 days of oral administration at a dose of 10 mg/kg; format: organism-based; parameters: dose 10 mg/kg
T1 sequence (whole entry): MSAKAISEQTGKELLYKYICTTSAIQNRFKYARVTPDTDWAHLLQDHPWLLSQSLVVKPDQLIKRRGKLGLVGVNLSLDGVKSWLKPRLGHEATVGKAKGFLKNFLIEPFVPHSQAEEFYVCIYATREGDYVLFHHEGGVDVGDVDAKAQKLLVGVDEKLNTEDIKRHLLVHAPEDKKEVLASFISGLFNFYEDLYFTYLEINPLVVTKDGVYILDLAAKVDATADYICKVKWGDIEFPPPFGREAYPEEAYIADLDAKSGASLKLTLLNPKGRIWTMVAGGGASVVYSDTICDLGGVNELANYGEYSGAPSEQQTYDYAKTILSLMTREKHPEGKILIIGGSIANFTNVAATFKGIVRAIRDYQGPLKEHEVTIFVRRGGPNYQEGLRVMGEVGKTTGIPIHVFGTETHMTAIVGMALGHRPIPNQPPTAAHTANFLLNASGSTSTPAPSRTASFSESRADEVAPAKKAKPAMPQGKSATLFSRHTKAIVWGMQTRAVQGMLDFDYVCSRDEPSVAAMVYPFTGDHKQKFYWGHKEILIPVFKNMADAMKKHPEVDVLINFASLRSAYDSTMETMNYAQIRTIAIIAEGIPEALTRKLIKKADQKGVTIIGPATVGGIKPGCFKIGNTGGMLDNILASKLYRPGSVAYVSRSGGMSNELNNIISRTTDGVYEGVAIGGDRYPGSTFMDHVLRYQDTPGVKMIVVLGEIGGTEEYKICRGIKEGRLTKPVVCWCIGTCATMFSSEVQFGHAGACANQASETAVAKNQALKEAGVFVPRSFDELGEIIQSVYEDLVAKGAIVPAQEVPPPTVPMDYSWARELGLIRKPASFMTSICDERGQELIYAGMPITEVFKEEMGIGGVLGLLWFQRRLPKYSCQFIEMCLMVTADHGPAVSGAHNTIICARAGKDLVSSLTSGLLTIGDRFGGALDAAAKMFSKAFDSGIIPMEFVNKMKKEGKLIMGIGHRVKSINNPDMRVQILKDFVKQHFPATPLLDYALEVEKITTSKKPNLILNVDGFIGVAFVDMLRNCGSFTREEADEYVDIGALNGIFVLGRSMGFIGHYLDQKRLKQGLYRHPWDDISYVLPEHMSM
How it was run: (§1)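 CF1 male mice are dosed orally at 10–60 mg/kg per day for 16 days, with 1% CMC as the control vehicle. Liver is homogenized at 10% in 0.25 M sucrose + 0.001 M EDTA, pH 7.2. Enzymes are assayed by literature methods, with Lowry protein. Activity is given as % of control (X ± SD, N = 6), with p from Student's t test.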

[2] = molecular target: T1, ATP-citrate synthase (Mus musculus); assay: In Vitro evaluation for the CF1 liver enzyme activity on ATP-Citrate Lyase exchange at concentration 100 uM
How it was run: (§2)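 Liver was taken from CF1 male mice and made into 10% homogenates, which were incubated with test compound at 50, 100 or 200 µM. Each enzyme was assayed by its literature method, and protein was measured by Lowry. N = 6. Activity is expressed as % of untreated control ± SD.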

[3] = molecular target: T2, 3-hydroxy-3-methylglutaryl-coenzyme A reductase (Mus musculus) (UniProt Q01237); assay: In Vivo effect for the hypolipidemic activity on HMG-CoA reductase in CF1 mice after 16 days of oral administration at a dose of 20 mg/kg; format: organism-based; parameters: dose 20 mg/kg; how it was run: as §1
T2 sequence (whole entry): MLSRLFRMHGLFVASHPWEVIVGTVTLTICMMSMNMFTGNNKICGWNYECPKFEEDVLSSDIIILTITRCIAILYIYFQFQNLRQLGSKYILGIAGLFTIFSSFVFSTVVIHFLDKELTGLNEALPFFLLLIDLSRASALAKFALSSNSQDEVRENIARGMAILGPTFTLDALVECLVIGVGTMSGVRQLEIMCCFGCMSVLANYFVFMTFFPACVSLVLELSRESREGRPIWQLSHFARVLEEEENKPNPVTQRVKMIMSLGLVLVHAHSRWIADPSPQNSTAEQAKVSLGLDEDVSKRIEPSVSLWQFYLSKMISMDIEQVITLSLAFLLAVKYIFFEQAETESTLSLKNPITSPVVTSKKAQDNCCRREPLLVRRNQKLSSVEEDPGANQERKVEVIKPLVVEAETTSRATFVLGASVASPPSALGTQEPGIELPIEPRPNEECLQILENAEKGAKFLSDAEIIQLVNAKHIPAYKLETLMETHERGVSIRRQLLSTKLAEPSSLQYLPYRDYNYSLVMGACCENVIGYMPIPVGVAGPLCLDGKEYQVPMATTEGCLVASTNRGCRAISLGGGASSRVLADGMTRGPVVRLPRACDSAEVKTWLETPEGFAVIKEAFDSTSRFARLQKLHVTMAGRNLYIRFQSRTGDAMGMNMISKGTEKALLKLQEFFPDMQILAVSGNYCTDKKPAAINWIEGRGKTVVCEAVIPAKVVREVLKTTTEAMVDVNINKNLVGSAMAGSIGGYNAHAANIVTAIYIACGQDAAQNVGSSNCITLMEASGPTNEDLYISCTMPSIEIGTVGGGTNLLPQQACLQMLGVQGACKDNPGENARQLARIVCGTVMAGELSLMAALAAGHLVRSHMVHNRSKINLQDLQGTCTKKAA

[4] = system: Rattus norvegicus; assay: Compound was evaluated for the hypolipidemic activity at 20 mg/kg per day orally for 14 days on triglycerides content in rat lipoprotein chylomicron; p</=0.001; format: functional; conditions: route oral
How it was run: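 Male Sprague–Dawley rats (~300 g) were dosed orally each day. Blood was drawn from the abdominal vein. Lipoprotein fractions (chylomicron, VLDL, LDL, HDL) were separated by the Hatch–Lees and Havel methods. Each fraction was assayed for cholesterol, triglyceride (enzymatic kit), neutral lipids, phospholipids and Lowry protein. Values are % of 1% CMC vehicle control, N = 6.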

[5] = molecular target: Cholesterol 7-alpha-hydroxylase (Cytochrome P450 7A1) (Mus musculus, UniProt Q64505); assay: In vitro percent Cholesterol 7-alpha-hydroxylase activity in mouse CF1 liver microsomes at 100 uM; parameters: species or system Microsome; conditions: read-out: Control
Chain of Cholesterol 7-alpha-hydroxylase (Cytochrome P450 7A1) (Q64505 whole entry): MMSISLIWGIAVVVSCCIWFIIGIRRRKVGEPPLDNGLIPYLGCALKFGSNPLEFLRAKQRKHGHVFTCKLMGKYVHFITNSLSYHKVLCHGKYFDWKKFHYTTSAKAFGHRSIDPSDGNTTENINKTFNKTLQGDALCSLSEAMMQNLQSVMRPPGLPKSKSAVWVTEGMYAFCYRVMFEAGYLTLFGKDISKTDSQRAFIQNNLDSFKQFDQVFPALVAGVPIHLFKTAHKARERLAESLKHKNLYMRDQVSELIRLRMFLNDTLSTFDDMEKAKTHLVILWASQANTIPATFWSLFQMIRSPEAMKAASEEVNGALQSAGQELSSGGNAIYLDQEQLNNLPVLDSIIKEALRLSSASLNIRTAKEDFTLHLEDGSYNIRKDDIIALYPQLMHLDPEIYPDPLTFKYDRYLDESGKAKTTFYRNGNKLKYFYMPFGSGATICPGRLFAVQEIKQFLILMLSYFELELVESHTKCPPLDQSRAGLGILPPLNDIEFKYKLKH
How it was run: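 Mouse liver enzymes assayed in vitro on 10% homogenates of CF1 male mouse liver, with test drug added at 50–200 μM. Each enzyme follows a published procedure. Protein is measured by Lowry. Activity is given as % of untreated control (X ± SD, N = 6).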

[6] = molecular target: T2, 3-hydroxy-3-methylglutaryl-coenzyme A reductase (Mus musculus); assay: In Vitro evaluation for the CF1 liver enzyme activity on HMG CoA reductase at concentration 200 uM; how it was run: as §2
[7] = system: Rattus norvegicus; assay: Compound was evaluated for the hypolipidemic activity in Sprague-Dawley rats at a dose of 20 mg/kg orally for Serum triglyceride at 9th day; format: functional; conditions: route oral
How it was run: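 Sprague–Dawley male rats (~350 g) received 20 mg/kg per day orally, with 1% CMC as the vehicle control; N = 6. Tail-vein blood was taken between 8:00 and 9:30 a.m. on days 9 and 16 and spun for 3 min to obtain serum. Cholesterol was measured by a modified Liebermann–Burchard reaction and triglyceride by kit. Values are % control ± SD; significance by Student's t test.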

Control [1]: 70%
Control [2]: 51%
Control [3]: 114%
activity at 100 µM [5]: 144%
Control [6]: 105%
SMILES: COc1ccc(C2C(=O)c3ccccc3C2=O)cc1 [ANISINDIONE]
Control [4]: 72%
Control [7]: 73%

— ChEMBL document CHEMBL1123129, “Hypolipidemic activity of indan-1,3-dione derivatives in rodents” (J Med Chem, 1985)
